Here are results for twelve molecules from ChEMBL document CHEMBL1145913, “Synthesis and evaluation of imidazole acetic acid inhibitors of activated thrombin-activatable fibrinolysis inhibitor as novel antithrombotics” (J Med Chem, 2003).

SMILES strings stand for the structures. pIC50: −log10 of the molar value. Some results are limits rather than exact numbers.

Data set [1] can be described thus: Concentration of compound that gives 50% of the maximum acceleration of lysis was determined by clot lysis assay using human plasma. It counts as functional.
Data set [2] can be described thus: In vitro inhibition of purified Carboxypeptidase N (CPN) by spectrophotometric assay.
The target of data set [3] is Carboxypeptidase B2 (Homo sapiens) (UniProt Q96IY4). Kind of data set: In vitro inhibition of activated thrombin-activatable fibrinolysis inhibitor (TAFIa) was determined by ECL enzyme assay.
The nature of data set [4]: In vitro inhibition of thrombin-activatable fibrinolysis was determined against TAFIa enzyme by ECL assay.
A short description of data set [5]: Tested in vivo for time-to-occlusion in carotid artery of african green monkey when administered at a dose of 0.1 mg/kg iv bolus + 0.03 mg/(kg.min) continuous infusion. Format: functional, Cercopithecidae.
Data set [6] is described as follows: Tested in vivo for time-to-occlusion in carotid artery of african green monkey when administered along with saline. It counts as functional, Cercopithecidae.
A short description of data set [7]: Tested in vivo for time-to-occlusion in jugular vein of african green monkey when administered at a dose of 0.1 mg/kg iv bolus + 0.03 mg/(kg.min) continuous infusion. Format: functional, Cercopithecidae. The method in brief:
(§1)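 African green monkey jugular vein model. Time-to-occlusion is recorded during iv bolus plus continuous infusion for 300 min; vehicle-treated animals are included.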

A short description of data set [8]: Half life in dog. Format: ADME, organism-based, Canis lupus familiaris. Conditions: in vivo.
The nature of data set [9]: Clearance in rhesus. Format: ADME, organism-based, Macaca mulatta. Conditions: rhesus monkey, in vivo.
Data set [10] is described as follows: Bioavailability in rat. Format: ADME, organism-based. Conditions: in vivo.
Data set [11] in a line: Clearance in dog. Format: ADME, organism-based, Canis lupus familiaris. To be noted: in vivo.
Data set [12] can be described thus: Tested in vivo for time-to-occlusion in carotid artery of african green monkey when administered at a dose of 0.3 mg/kg iv bolus + 0.1 mg/(kg.min) continuous infusion. It counts as functional, Cercopithecidae.
A short description of data set [13]: Tested in vivo for bleeding time in african green monkey when administered at a dose of 0.1 mg/kg iv bolus + 0.03 mg/(kg.min) continuous infusion. It counts as functional, Cercopithecidae. The method in brief:
(§2)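 African green monkeys receive an iv bolus and then continuous infusion for 300 min, or vehicle. Template bleeding time is measured.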

Data set [14] can be described thus: Tested in vivo for bleeding time in african green monkey when administered along with saline. Format: functional, Cercopithecidae. Put shortly: as §2
Data set [15] is described as follows: Tested in vivo for time-to-occlusion in jugular vein of african green monkey when administered at a dose of 0.03 mg/kg iv bolus + 0.01 mg/(kg.min) continuous infusion. Format: functional, Cercopithecidae. Put shortly:
as §1

The nature of data set [16]: Tested in vivo for time-to-occlusion in jugular vein of african green monkey when administered along with saline. Format: functional, Cercopithecidae. The method in brief: as §1
Data set [17] in a line: Tested in vivo for time-to-occlusion in carotid artery of african green monkey when administered at a dose of 0.03 mg/kg iv bolus + 0.01 mg/(kg.min) continuous infusion. It counts as functional, Cercopithecidae.
Data set [18] can be described thus: Tested in vivo for time-to-occlusion in jugular vein of african green monkey when administered at a dose of 0.3 mg/kg iv bolus + 0.1 mg/(kg.min) continuous infusion. It counts as functional, Cercopithecidae. The method in brief: as §1
A short description of data set [19]: Tested in vivo for time-to-occlusion in carotid artery of african green monkey when administered at a dose of 0.05 mg/kg iv bolus + 0.02 mg/(kg.min) continuous infusion. It counts as functional, Cercopithecidae.
Data set [20] in a line: Half life in rat. Format: ADME, organism-based. Conditions: in vivo.
Data set [21] can be described thus: Tested in vivo for bleeding time in african green monkey when administered at a dose of 0.05 mg/kg iv bolus + 0.02 mg/(kg.min) continuous infusion. Format: functional, Cercopithecidae. The method in brief:
as §2

Data set [22] can be described thus: Bioavailability in dog. Format: ADME, organism-based, Canis lupus familiaris. Conditions: in vivo.
A short description of data set [23]: Tested in vivo for time-to-occlusion in jugular vein of african green monkey when administered at a dose of 0.05 mg/kg iv bolus + 0.02 mg/(kg.min) continuous infusion. Format: functional, Cercopithecidae. Put shortly: as §1
Data set [24] can be described thus: Bioavailability in rhesus. It counts as ADME, organism-based, Macaca mulatta. To be noted: rhesus monkey, in vivo.
Data set [25] in a line: Clearance in rat. It counts as ADME, organism-based. Conditions: in vivo.
A short description of data set [26]: Tested in vivo for bleeding time in african green monkey when administered at a dose of 0.3 mg/kg iv bolus + 0.1 mg/(kg.min) continuous infusion. Format: functional, Cercopithecidae. The method in brief: as §2
Data set [27] can be described thus: Tested in vivo for bleeding time in african green monkey when administered at a dose of 0.03 mg/kg iv bolus + 0.01 mg/(kg.min) continuous infusion. Format: functional, Cercopithecidae. Put shortly:
as §2

Data set [28] in a line: Volume of distribution in rhesus. Format: ADME, organism-based, Macaca mulatta. To be noted: rhesus monkey, in vivo; read-out: Vdss.
The nature of data set [29]: Volume of distribution in rat. It counts as ADME, organism-based. Conditions: in vivo, read-out: Vdss.
The nature of data set [30]: Half life in rhesus. To be noted: rhesus monkey, in vivo. It counts as ADME, organism-based, Macaca mulatta.
Data set [31] is described as follows: Volume of distribution in dog. Format: ADME, organism-based, Canis lupus familiaris. Conditions: in vivo, read-out: Vdss.

In data set [1], `CCCCn1cnc(C(Cc2ccc(N)nc2)C(=O)O)c1` (centres undefined) displayed a CLT50 of 0.15 µM. The pIC50 (as a rule, −log10 of the IC50, conventionally taken in molar units) in data set [2] is under 4.30.
As for `O=C(O)CC(Cc1ccccc1)C(=O)O` (centres undefined), the CLT50 in [1] was over 50 µM.
Turning to `O=C(O)C(Cc1ccccc1)c1c[nH]cn1` (centres undefined), in [1], the CLT50 was over 50 µM. For the same molecule, the values for the pIC50 in data set [3] and in data set [2] were under 4.00 and under 4.30, respectively.
For `Cn1cnc(C(Cc2ccc(N)nc2)C(=O)O)c1` (centres undefined), in data set [1], the CLT50 was 0.42 µM. In data set [2], this molecule showed a pIC50 of under 4.30.
Molecule `CC(C)n1cnc(C(Cc2ccc(N)nc2)C(=O)O)c1` (centres undefined) gave a CLT50 in [1] of 1.06 µM. This molecule also gave a negative-log IC50 (pIC50) in data set [2] of under 4.30.
On to `CCn1cnc(C(Cc2ccc(N)nc2)C(=O)O)c1` (centres undefined), for which, in data set [1], the CLT50 is 0.65 µM. In data set [2], this molecule had a negative-log IC50 (pIC50) of under 4.30.
On to `Nc1ccc(CC(C(=O)O)c2cn(Cc3ccccc3)cn2)cn1` (centres undefined), for which the CLT50 in [1] came out at 0.74 µM. The pIC50 is 7.55 in data set [3] and under 4.30 in data set [2].
For `Nc1ccc(CC(C(=O)O)c2c[nH]cn2)cn1` (racemic), the negative-log IC50 (pIC50) in [4] is 7.10. In data set [1], this molecule registered a CLT50 of 0.97 µM.
For the molecule `CC(C)CCn1cnc(C(Cc2ccc(N)nc2)C(=O)O)c1` (racemic), the pIC50 in data set [4] is 8.30. This molecule registered a CLT50 in data set [1] of 0.12 µM.
Consider `Nc1ccc(CC(C(=O)O)c2c[nH]cn2)cn1` (single isomer, unassigned; (-)), for which the pIC50 in data set [4] was 7.40. In data set [1], this molecule came in with a CLT50 of 0.5 µM.
With `Nc1ccc(CC(C(=O)O)c2c[nH]cn2)cn1` (stereo in doubt; 10b(+)), the pIC50 in [4] is 5.74; in data set [2], under 4.30. Besides, the CLT50 in data set [1] was over 10 µM.
For `CC(C)CCn1cnc(C(Cc2ccc(N)nc2)C(=O)O)c1` (stereo in doubt; 10j(-)), the TTO in [5] amounted to 52 min; in [6] it was 51 min; in data set [7] it was 171 min; in data set [12] it was 85 min; in data set [15], 128 min; in [16], 96 min. Besides, the TTO in [17] turned out to be 61 min; in data set [18], 216 min; in [19], 62 min; in [23], 147 min. Also, the values for the half-life in data set [8], in [20] and in [30] were 36 min, 66 min and 48 min, respectively. In addition, the clearance (commonly a measure of how efficiently the substance is removed, as volume per time) turned out to be 6.1 mL/min/kg in [9], 6.1 mL/min/kg in [11] and 32 mL/min/kg in data set [25]. Further, the values for the bioavailability in data set [10], in [22] and in data set [24] were 47%, 38% and 12%, respectively. Further, the negative-log IC50 (pIC50) in [4] was 8.70; in data set [2], under 4.30. Moreover, the Bleeding time in data set [13] was found to be 2.3 min; in data set [14] it was 2 min; in [21] it was 2.2 min; in [26] it was 2.9 min; in [27], 2 min. In data set [1], the CLT50 is 0.056 µM. The Vd turned out to be 0.26 L/kg in data set [28], 1.36 L/kg in data set [29] and 0.28 L/kg in [31].
